Screening data as filed in PubChem.
ERa coact inh: ER-alpha (human) coactivator binding inhibition. TR-FRET ER-alpha LBD / SRC-1 peptide, estradiol-bound. inhibition, % at 25.6 µM. 86,000 tested, 1.7% active. AID 629; in the data active = inhibition above about 50%;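 note: 0% = receptor plus peptide control and 100% = peptide only without receptor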
ERb coact inh: blocks coactivator binding to human estrogen receptor beta; Q92731; TR-FRET ER-beta LBD / SRC1-Cy5 peptide binding; receptor agonist-loaded with 1 µM estradiol; inhibition, % at 25.6 µM; 86,000 tested, 1.3% active;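 active = compounds whose percent inhibition of the receptor-coactivator binding signal exceeds about 50% in the single-dose screen, limit read from the data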;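 note: 0% = receptor plus peptide wells without compound and 100% = peptide-only wells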
Target sequence (Q92731 whole entry, looked up, the tested form may be a part): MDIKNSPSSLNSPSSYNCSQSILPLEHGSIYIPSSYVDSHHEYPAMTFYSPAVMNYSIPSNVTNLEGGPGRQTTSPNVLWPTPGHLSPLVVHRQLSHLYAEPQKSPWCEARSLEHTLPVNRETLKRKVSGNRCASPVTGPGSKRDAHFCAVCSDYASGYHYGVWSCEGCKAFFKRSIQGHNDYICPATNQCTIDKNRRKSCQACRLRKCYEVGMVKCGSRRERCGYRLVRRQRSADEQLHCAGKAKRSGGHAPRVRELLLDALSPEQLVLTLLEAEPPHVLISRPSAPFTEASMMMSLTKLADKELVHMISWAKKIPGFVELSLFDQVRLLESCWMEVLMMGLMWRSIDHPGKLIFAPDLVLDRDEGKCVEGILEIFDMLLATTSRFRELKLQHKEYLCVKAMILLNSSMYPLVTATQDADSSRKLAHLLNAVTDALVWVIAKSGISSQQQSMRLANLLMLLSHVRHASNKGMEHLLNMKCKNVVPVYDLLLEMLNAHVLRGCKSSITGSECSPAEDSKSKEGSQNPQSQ
H69AR growth 86K: blocks growth of human H69AR lung tumor cells; 85,000 tested, 6% active; viability, % at 10 µM; H69AR lung tumor viability, ATP luminescence, 72 h; stronger effect = lower value; AID 598;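 active = viability at or below 40%; inactive = viability above 40%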;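 note: multidrug resistant small cell line overexpressing MRP-1 efflux transporter; 100% = mean luminescence of untreated control wells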
HUVEC inhibit: blocks proliferation of human endothelial cells; AID 648; viability, % at 10 µM (by protocol); HUVEC proliferation, CellTiter-Glo luminescence, 72 h; stronger effect = lower value; 86,000 tested, 1.1% active;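 active = viability at or below 30%; inactive = viability above 30%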;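 note: 100% = median luminescence of DMSO-only cell control wells on each plate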
Fibroblast inh: blocks proliferation of human lung fibroblasts; LL 47 human lung fibroblast viability, ATP luminescence; stronger effect = lower value; viability, % at 10 µM; 85,000 tested, 1.1% active;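 active = viability at or below 50% in the single dose screen; inactive = viability above 50%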;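 note: compound exposure lasted 72 h before the ATP readout; 100% = median luminescence of untreated cell-only wells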
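Test system: LL 47 human lung fibroblasts / Incubation: 72 h compound exposure at 37 °C after overnight plating / Technique: luminescent ATP detection, CellTiter-Glo / Compound dosing: 0.1% DMSO in all compound wells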
ERa SRC1 pot: ER-alpha (human) coactivator binding potentiation; AID 639; 86,000 tested, 1.3% active; coactivator binding (% of control), % at 25.6 µM; TR-FRET ERalpha-LBD/SRC-Cy5 coactivator binding, 2 h; 100 = basal binding, no effect; in the data active = activity above about 200%;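 note: binding measured in presence of low estradiol as agonist stimulus; 0% = peptide alone without receptor and 100% = receptor with peptide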
Active calls of the source: *; . = no result shown; [ ] = remark or other dose. Only some compounds are listed: those with a hit (about 9.2% of all), similar ones and a draw of the others.

SMILES	ERa coact inh	ERb coact inh	H69AR growth 86K	HUVEC inhibit	Fibroblast inh	ERa SRC1 pot
CC1Cc2ccccc2N1C(=O)CSc1nnnn1Cc1ccccc1 (configuration not stated)	0	-5	85	78	92	94
CCc1nc2ccccc2c(C(=O)OCC(=O)Nc2ccc(S(=O)(=O)N3CCOCC3)cc2)c1C	-1	3	28*	77	90	132
CC(=O)C1=C(c2ccccc2)NC(=O)NC1c1ccccc1OCC(=O)NCc1ccccc1 (configuration not stated)	-2	-9	44	99	95	99
COc1cc(C(=O)O/N=C2\CCCc3c2ccc(OC)c3[N+](=O)[O-])cc(OC)c1OC	11	2	17*	58	71	91
CC(C)c1nnc(NC(=O)c2c(O)c3cccc4c3n(c2=O)CCC4)s1	19	38	34*	109	67	97
Cc1cc(C(=O)O)c2ccccc2n1	1	0	101	98	101	107
CCOC(=O)c1cnc(-n2nc(C)cc2C)nc1NCc1ccc2c(c1)OCO2	34	30	56	24*	92	219*[fluorescence artefact?]
CC(OCC(O)CN(C)CCOc1ccccc1)c1ccc(Cl)cc1 (configuration not stated)	-10	-6	84	72	96	112
COc1ccc(CCN2C(=NC(=O)CCC(=O)O)SC3CS(=O)(=O)CC32)cc1 (configuration not stated)	-2	-6	92	96	110	110
Cc1cc(C)c2cc(CN(CCO)C(=O)Nc3ccc(Cl)cc3)c(=O)[nH]c2c1	-19	-13	59	78	96	232*
CCOc1ccc(CNC(=O)CCCOc2cc(=O)n(C)c3ccccc23)cc1	-5	-2	76	85	103	90
CCOC(=O)c1c(C)c(C(=O)Nc2cc(F)ccc2F)c(C)n1C	-5	-6	20*	55	66	124
CSc1nc(-c2ccco2)nn1S(C)(=O)=O	-8	0	98	93	97	115
CCOC(=O)c1nnc(-c2cccs2)nc1Oc1ccc(Cl)cc1	30	12	52	76	94	125
Cc1nc2ccccc2c2c1C(=O)N(C)C2=O	4	12	93	93	99	90
CS(=O)(=O)N(CCC(=O)O)Cc1ccccc1	-10	-3	94	62	102	112
COc1ccc2nc(Nc3nc(CSc4nnnn4-c4ccccc4)cc(=O)[nH]3)nc(C)c2c1	36	36	1.7*	3.0*	95	80
Cc1c(C(=O)OC2CCCC2)[nH]c2c1C(=O)CC(c1ccco1)C2 (configuration not stated)	13	18	28*	32	55	150
CC1(C)Cc2c(ccc3ccccc23)/C(=C/C(=O)N2CCCCC2)N1	1	1	79	96	90	134
O=C(Nc1ccc2c(c1)nc1n2CCSC1)c1ccco1	80*	61*[fluorescence artefact?]	79	101	107	123
CCOc1ccc2nc(Nc3nc4c(c(=O)[nH]3)CCC4)nc(C)c2c1	52*[fluorescence artefact?]	36	92	92	103	178
Cc1ccc(C2(C(F)(F)F)NC(=O)N3CCN=C3S2)cc1 (configuration not stated)	-8	-6	22*	82	63	129
O=S(=O)(c1cc(-c2nnc(-c3ccc(Br)cc3)o2)ccc1Br)N1CCCCCC1	-8	-5	29*	77	94	154
O=C(Cn1c(=O)oc2ccccc21)NC(=O)NCc1ccco1	17	21	97	90	101	99
O=C1c2[nH]nc(-c3ccccc3O)c2C(c2cccc(O)c2)N1Cc1ccco1 (configuration not stated)	9	0	38*	82	89	51
SMILES	ERa coact inh	ERb coact inh	H69AR growth 86K	HUVEC inhibit	Fibroblast inh	ERa SRC1 pot
COc1ccc(Cl)cc1N1Cc2ccccc2C1	10	-2	100	90	96	80
CC(=O)CSc1nsc(SCC(C)=O)c1C#N	-7	9	31*	89	.	84
CC[N+](CC)(CC)C/C(N)=N/O	-5	-6	93	92	.	113
O=C(c1ccccc1)c1nc[nH]c1C(=O)Nc1ccccc1	-7	-12	24*	86	71	122
Cc1ccc(OCC(=O)Nc2ccc(N3CCCC3)cc2)cc1C	99*[fluorescence artefact?]	82*[fluorescence artefact?]	93	93	110	-2
CCCSc1nsc(NC(=O)C(c2ccccc2)c2ccccc2)n1	-1	-10	18*	68	87	120
COc1cccc(NC(=O)CCS(=O)(=O)c2cccs2)c1	0	-1	98	88	.	122
O=C(Nc1cccc(-c2nnc(-c3ccccc3)o2)c1)C1CCCCC1	8	9	19*	68	96	208*[fluorescence artefact?]
COc1ccc(OC)c2sc(NC(=O)c3ccc(Br)s3)nc12	82*[fluorescence artefact?]	70*[fluorescence artefact?]	49	70	89	126
COc1ccccc1NC(=O)CC1C(=O)NCCN1C(=O)Nc1ccc(Cl)c(Cl)c1 (configuration not stated)	4	-9	53	15*	86	101
CCN1C(=O)C(O)(C2COC(C)(C)CC2=O)c2ccccc21 (configuration not stated)	-5	1	59	89	97	83
Cc1ccc(-c2csc3ncnc(N4CCN(C(=O)c5ccccc5)CC4)c23)cc1	19	17	22*	59	74	77
CC(C)Oc1cccc(-c2nnc(SCC(=O)Nc3ccc4c(c3)OCCO4)n2N)c1	1	-6	87	89	102	93
COC(=O)/C(=C(/F)SCC(C)=O)C(F)(F)F	-4	-24	73	77	95	105
N#CC1=C(C2CC2)CC(c2ccccc2)C(C#N)=C1N (configuration not stated)	4	1	39*	71	81	123
N#Cc1ccccc1Cn1c(=O)n(-c2ccc(CC(=O)NCc3ccco3)cc2)c(=O)c2sccc21	12	12	78	94	96	151
O=S(=O)(Nc1ccc(-c2nc3cccnc3s2)cc1)c1ccc(Cl)s1	77*[fluorescence artefact?]	11	67	85	103	87
N#CC1=C(c2ccccc2)/C(=C/c2ccccc2)OC1=O	-3	-2	4.0*	28*	5.4*	95
COc1ccccc1NC(=O)COC(=O)c1ccc(S(=O)(=O)NCc2ccco2)cc1	24	14	88	98	103	90
Cc1noc(C)c1CSc1nnc2n(-c3ccccc3)c(=O)c3ccccc3n12	5	11	81	104	87	88
